Assay [1] concerns the target T1, NAD-dependent protein deacetylase sirtuin-2 (Homo sapiens) (UniProt Q8IXJ6).
T1 sequence (whole entry): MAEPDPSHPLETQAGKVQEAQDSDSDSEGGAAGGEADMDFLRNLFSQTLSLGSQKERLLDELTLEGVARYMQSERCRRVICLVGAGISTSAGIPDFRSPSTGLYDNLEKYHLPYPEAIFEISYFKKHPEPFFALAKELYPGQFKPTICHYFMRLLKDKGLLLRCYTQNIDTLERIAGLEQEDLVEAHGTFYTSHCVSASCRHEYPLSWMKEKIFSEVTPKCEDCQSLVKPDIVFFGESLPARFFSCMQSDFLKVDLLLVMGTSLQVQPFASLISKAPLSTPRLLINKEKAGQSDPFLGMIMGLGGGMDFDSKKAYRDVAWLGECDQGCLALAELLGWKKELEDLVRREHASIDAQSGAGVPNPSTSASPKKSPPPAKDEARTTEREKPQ
Briefly: Inhibition of recombinant human C-terminal His-tagged SIRT2 (50 to 389 end residues) expressed in Escherichia coli at 10 uM using p53 derived (379 to 382 residues) fluorogenic peptide substrate RHKK(Ac)-AMC preincubated for 10 mins followed by substrate addition in presence of NAD+ by fluorescence assay relative to control. Put shortly:
(§1)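 Two-step fluorogenic assay with p53 379–382 RHKK(Ac)-AMC. Compound (from 10 mM DMSO stock) preincubated ~10 min with human SIRT before substrate addition. Developer then releases fluorophore, read at ex 360/em 460 nm.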

In assay [2] the target is T2, NAD-dependent protein deacetylase sirtuin-2 (Homo sapiens, UniProt Q8IXJ6).
T2 sequence (Q8IXJ6 whole entry): T1 sequence (whole entry)
Briefly: Inhibition of recombinant human C-terminal His-tagged SIRT2 (50 to 389 end residues) expressed in Escherichia coli using p53 derived (379 to 382 residues) fluorogenic peptide substrate RHKK(Ac)-AMC preincubated for 10 mins followed by substrate addition in presence of NAD+ by fluorescence assay. A digest of the protocol: as §1

Broadly, the inhibition is how much of the control response was suppressed. One may read the IC50 as the concentration that gives 50% inhibition.

On to `COc1cccc(CNC2CCc3c(sc4ncn(Cc5ccccc5OC)c(=O)c34)C2)c1` (centres undefined), for which the inhibition in assay [1] worked out at 69%. In addition, in assay [2], the 50% inhibitory concentration (IC50) was 13.4 µM.

As to `O=c1c2c3c(sc2ncn1Cc1cccc2cccnc12)CC(NCc1cccnc1)CC3` (centres undefined), the inhibition in assay [1] came out at 91%. In assay [2], the IC50 turned out to be 2.92 µM. Turning to `COc1ccccc1Cn1cnc2sc3c(c2c1=O)CCC(NCc1ccccc1)C3` (centres undefined), the inhibition in assay [1] was 75%. In addition, in assay [2], the IC50 is 10.4 µM. With `COc1ccc2ccccc2c1Cn1cnc2sc3c(c2c1=O)CCC(NCc1ccco1)C3` (centres undefined), the inhibition in assay [1] was found to be 78%. In addition, the IC50 in assay [2] is 5.24 µM.

As for `COc1ccc2ccccc2c1Cn1cnc2sc3c(c2c1=O)CCC(NC1CCCC1)C3` (centres undefined), in assay [1], the inhibition is 99%. Further, in assay [2], the IC50 was 1.18 µM. The like results for `O=c1c2c3c(sc2ncn1Cc1cccc(-c2ccccc2)c1)CC(NCC1CCOC1)CC3` (centres undefined) were, in that order, 91% and 2.58 µM. On the same counts, the results for `O=c1c2c3c(sc2ncn1Cc1cccc(-c2ccccc2)c1)CC(NC1CCOCC1)CC3` (centres undefined) are 93% and 1.74 µM. Regarding `O=c1c2c3c(sc2ncn1Cc1cccc2ccccc12)CC(NCc1ccccn1)CC3` (centres undefined), the inhibition in assay [1] turned out to be 81%. In assay [2], the IC50 was determined as 7.68 µM. Turning to `O=c1c2c3c(sc2ncn1Cc1cccc2cccnc12)CC(NCc1ccccc1)CC3` (centres undefined), the inhibition in assay [1] was 93%. The IC50 in assay [2] stood at 2.5 µM. For `COc1ccc(CNCCc2sc3ncn(Cc4c(OC)ccc5ccccc45)c(=O)c3c2C)cc1`, the inhibition in assay [1] is 89%. The IC50 in assay [2] amounted to 3.36 µM. For the molecule `COc1ccccc1CNC1CCc2c(sc3ncn(Cc4ccccc4OC)c(=O)c23)C1` (centres undefined), the inhibition in assay [1] was 72%. Further, the IC50 in assay [2] is 9.59 µM. Regarding `O=c1c2c3c(sc2ncn1Cc1cccc2cccnc12)CC(NCc1ccncc1)CC3` (centres undefined), the inhibition in assay [1] is 83%. For the same molecule, the IC50 in assay [2] was determined as 3.68 µM.

Take `COc1ccc2ccccc2c1Cn1cnc2sc3c(c2c1=O)CCC(NCc1ccccc1)C3` (centres undefined): the IC50 in assay [2] was determined as 21.1 µM. Consider `COc1ccc2ccccc2c1Cn1cnc2sc3c(c2c1=O)CCC(NCc1ccncc1)C3` (centres undefined), for which, in assay [1], the inhibition was found to be 95%. Moreover, the IC50 in assay [2] came to 1.2 µM. `COc1ccccc1CNC1CCc2c(sc3ncn(Cc4c(OC)ccc5ccccc45)c(=O)c23)C1` (centres undefined): the inhibition in assay [1] was determined as 89%. Also, in assay [2], the IC50 came to 2.24 µM. With `COc1ccc2ccccc2c1Cn1cnc2sc3c(c2c1=O)CCC(NCc1c(C)nn(C)c1C)C3` (centres undefined), the inhibition in assay [1] worked out at 94%. For the same molecule, the IC50 in assay [2] is 5.11 µM. As to `O=c1c2c3c(sc2ncn1Cc1ccc2ccccc2c1)CC(NCc1ccco1)CC3` (centres undefined), in assay [1], the inhibition was 72%. Besides, the IC50 in assay [2] was 11.7 µM. On to `O=c1c2c3c(sc2ncn1Cc1cccc2ccccc12)CC(NCCc1ccncc1)CC3` (centres undefined), for which the inhibition in assay [1] was 75%. In assay [2], the IC50 was found to be 5.79 µM. For the molecule `COc1ccc2ccccc2c1Cn1cnc2sc(CCNCc3cccnc3)c(C)c2c1=O`, the inhibition in assay [1] was found to be 93%. Also, in assay [2], the IC50 is 2.15 µM. Consider `COc1ccc(NC2CCc3c(sc4ncn(Cc5cccc6cccnc56)c(=O)c34)C2)cc1` (centres undefined), for which the inhibition in assay [1] amounted to 82%. Also, the IC50 in assay [2] is 2.48 µM.

With `O=c1c2c3c(sc2ncn1Cc1cccc2cccnc12)CC(NCc1cccs1)CC3` (centres undefined), the inhibition in assay [1] was 88%. In assay [2], the IC50 stood at 2.56 µM. For the molecule `COc1ccc(CNC2CCc3c(sc4ncn(Cc5cccc6cccnc56)c(=O)c34)C2)cc1` (centres undefined), the inhibition in assay [1] was determined as 95%. In addition, the IC50 in assay [2] was found to be 1.83 µM.

For `O=c1c2c3c(sc2ncn1Cc1cccc2ccccc12)CC(NCCc1cccnc1)CC3` (centres undefined), in assay [1], the inhibition is 80%. For the same molecule, the IC50 in assay [2] worked out at 9.57 µM. As for `COc1ccc(CNC2CCc3c(sc4ncn(Cc5ccc6ccccc6c5)c(=O)c34)C2)cn1` (centres undefined), in assay [1], the inhibition was found to be 76%. For the same molecule, the IC50 in assay [2] was found to be 10.2 µM.

As to `COc1cccc(CNC2CCc3c(sc4ncn(Cc5c(OC)ccc6ccccc56)c(=O)c34)C2)c1` (centres undefined), the half-maximal inhibitory concentration (IC50) in assay [2] was 1.9 µM. With `COc1ccc(CNC2CCc3c(sc4ncn(Cc5cccc6cccnc56)c(=O)c34)C2)cn1` (centres undefined), the inhibition in assay [1] came to 90%. Further, the IC50 in assay [2] was determined as 2.65 µM. As for `O=c1c2c3c(sc2ncn1Cc1cccc2ccccc12)CC(NCc1ccco1)CC3` (centres undefined), the inhibition in assay [1] was 70%. For the same molecule, the IC50 in assay [2] came to 7.61 µM.

As to `Cc1noc(C)c1CNC1CCc2c(sc3ncn(Cc4cccc5cccnc45)c(=O)c23)C1` (centres undefined), the inhibition in assay [1] stood at 80%. In addition, the IC50 in assay [2] worked out at 6.94 µM. Turning to `COc1ccc2ccccc2c1Cn1cnc2sc3c(c2c1=O)CCC(NCC1CCCCC1)C3` (centres undefined), the inhibition in assay [1] came to 97%. Further, in assay [2], the IC50 came to 1.65 µM. The like results for `COc1ccc2ccccc2c1Cn1cnc2sc3c(c2c1=O)CCC(NCc1cccc(F)c1)C3` (centres undefined) were, in that order, 73% and 4.07 µM. The like results for `COc1ccc2ccccc2c1Cn1cnc2sc(CCNC3CCOCC3)c(C)c2c1=O` were, in that order, 68% and 8.15 µM. On the same counts, the results for `O=c1c2c3c(sc2ncn1Cc1ccc2ccccc2c1)CC(NCc1ccccn1)CC3` (centres undefined) are 81% and 8.67 µM.

As to `COc1ccc(CNC2CCc3c(sc4ncn(Cc5cccc6ccccc56)c(=O)c34)C2)cn1` (centres undefined), in assay [1], the inhibition came to 75%. In assay [2], the IC50 was 7.59 µM.

Regarding `COc1ccc2ccccc2c1Cn1cnc2sc3c(c2c1=O)CCC(NCc1cccs1)C3` (centres undefined), the inhibition in assay [1] is 69%. Further, in assay [2], the IC50 amounted to 6.03 µM.

For the molecule `O=c1c2c3c(sc2ncn1Cc1ccc2ccccc2c1)CC(NCCc1ccncc1)CC3` (centres undefined), in assay [1], the inhibition was determined as 72%. Also, in assay [2], the IC50 came out at 9.6 µM. On the same counts, the results for `COc1ccc(CNC2CCc3c(sc4ncn(Cc5ccc6ccccc6c5)c(=O)c34)C2)cc1` (centres undefined) are 86% and 3.82 µM. `O=c1c2c3c(sc2ncn1Cc1cccc2cccnc12)CC(NCc1ccco1)CC3` (centres undefined): the inhibition in assay [1] was determined as 80%. The IC50 in assay [2] turned out to be 4.16 µM. Turning to `O=c1c2c3c(sc2ncn1Cc1cccc2cccnc12)CC(NCc1ccccn1)CC3` (centres undefined), the inhibition in assay [1] is 87%. In addition, in assay [2], the IC50 came out at 2.61 µM. The like results for `COc1ccc2ccccc2c1Cn1cnc2sc3c(c2c1=O)CCC(NCc1c(C)noc1C)C3` (centres undefined) were, in that order, 87% and 4 µM. `O=c1c2c3c(sc2ncn1Cc1cccc2cccnc12)CC(NCc1cccc(Cl)c1)CC3` (centres undefined): the inhibition in assay [1] is 88%. Moreover, the IC50 in assay [2] stood at 2.84 µM.

For `O=c1c2c3c(sc2ncn1Cc1cccc2ccccc12)CC(NCc1ccncc1)CC3` (centres undefined), the inhibition in assay [1] is 92%. Moreover, the IC50 in assay [2] is 3.58 µM. The like results for `COc1ccccc1Cn1cnc2sc3c(c2c1=O)CCC(NC1CCc2ccccc21)C3` (centres undefined) were, in that order, 70% and 16.3 µM. In the case of `O=c1c2c3c(sc2ncn1Cc1cccc(-c2ccccc2)c1)CC(NCCN1CCCC1)CC3` (centres undefined), the inhibition in assay [1] was 77%. Further, the IC50 in assay [2] was 3.78 µM. The like results for `O=c1c2c3c(sc2ncn1Cc1ccc2ccccc2c1)CC(NCC1CCCO1)CC3` (centres undefined) were, in that order, 71% and 13.1 µM. On to `COc1ccc2ccccc2c1Cn1cnc2sc3c(c2c1=O)CCC(NCCc1ccncc1)C3` (centres undefined), for which the inhibition in assay [1] worked out at 95%. Further, the IC50 in assay [2] amounted to 2.75 µM. For the molecule `COc1ccc2ccccc2c1Cn1cnc2sc3c(c2c1=O)CCC(NC1CCOCC1)C3` (centres undefined), in assay [1], the inhibition is 96%. Moreover, in assay [2], the IC50 came to 1.11 µM. In the case of `O=c1c2c3c(sc2ncn1Cc1ccc2ccccc2c1)CC(NCc1cncnc1)CC3` (centres undefined), in assay [1], the inhibition was found to be 88%. The IC50 in assay [2] turned out to be 5.3 µM.

Consider `O=c1c2c3c(sc2ncn1Cc1cccc2cccnc12)CC(NC1CCc2ccccc21)CC3` (centres undefined), for which the inhibition in assay [1] worked out at 91%. The IC50 in assay [2] amounted to 3.09 µM. `COc1ccc(CNC2CCc3c(sc4ncn(Cc5c(OC)ccc6ccccc56)c(=O)c34)C2)cn1` (centres undefined): in assay [1], the inhibition came out at 83%. Also, in assay [2], the IC50 came to 1.9 µM. Take `Cc1noc(C)c1CNC1CCc2c(sc3ncn(Cc4cccc5ccccc45)c(=O)c23)C1` (centres undefined): in assay [1], the inhibition turned out to be 85%. Besides, the concentration for half-maximal inhibition (IC50) in assay [2] was determined as 1.85 µM. On the same counts, the results for `COc1ccccc1Cn1cnc2sc3c(c2c1=O)CCC(NCC1CCCCC1)C3` (centres undefined) are 79% and 9.18 µM.

Take `COc1ccccc1NC1CCc2c(sc3ncn(Cc4cccc5cccnc45)c(=O)c23)C1` (centres undefined): in assay [1], the inhibition worked out at 69%. As to `O=c1c2c3c(sc2ncn1Cc1cccc2ccccc12)CC(NC1CCCC1)CC3` (centres undefined), the inhibition in assay [1] came out at 61%. With `O=c1c2c3c(sc2ncn1Cc1cccc(-c2ccccc2)c1)CC(NCc1ccccc1F)CC3` (centres undefined), the inhibition in assay [1] amounted to 43%. In the case of `COc1ccc2ccccc2c1Cn1cnc2sc3c(c2c1=O)CCC(NCc1ccccc1F)C3` (centres undefined), the inhibition in assay [1] is 64%. Take `COc1ccc(NC2CCc3c(sc4ncn(Cc5cccc(-c6ccccc6)c5)c(=O)c34)C2)cc1` (centres undefined): the inhibition in assay [1] worked out at 31%. With `COc1cccc(Cn2cnc3sc4c(c3c2=O)CCC(NCCc2ccncc2)C4)c1` (centres undefined), the inhibition in assay [1] worked out at 39%. For `COc1cccc(Cn2cnc3sc4c(c3c2=O)CCC(NCc2ccco2)C4)c1` (centres undefined), in assay [1], the inhibition came to 33%.

As for `COc1ccccc1NC1CCc2c(sc3ncn(Cc4ccc5ccccc5c4)c(=O)c23)C1` (centres undefined), the inhibition in assay [1] is 36%. Turning to `O=c1c2c3c(sc2ncn1Cc1cccc2ccccc12)CC(NCc1ccccc1)CC3` (centres undefined), the inhibition in assay [1] turned out to be 66%.

For the origin of these results see ChEMBL document CHEMBL4004822, “Thienopyrimidinone Based Sirtuin-2 (SIRT2)-Selective Inhibitors Bind in the Ligand Induced Selectivity Pocket” (J Med Chem, 2017).
